Assay outcomes as filed in PubChem BioAssay.
p-CIP stab down = compounds decreasing mouse p/CIP protein stability; Q05BA5; F442A p/CIP-EGFP cells, EGFP fluorescence, 16 h; decrease of EGFP signal, % at 10 µM; 290,000 tested, 0.01% active; AID 1984;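 active means EGFP signal decrease of at least 30% at 10 µM or well 3 SD below plate mean, unless failing retest; inactive means the rest, including hits failing retest or dose response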
Target sequence (Q05BA5 1-1403): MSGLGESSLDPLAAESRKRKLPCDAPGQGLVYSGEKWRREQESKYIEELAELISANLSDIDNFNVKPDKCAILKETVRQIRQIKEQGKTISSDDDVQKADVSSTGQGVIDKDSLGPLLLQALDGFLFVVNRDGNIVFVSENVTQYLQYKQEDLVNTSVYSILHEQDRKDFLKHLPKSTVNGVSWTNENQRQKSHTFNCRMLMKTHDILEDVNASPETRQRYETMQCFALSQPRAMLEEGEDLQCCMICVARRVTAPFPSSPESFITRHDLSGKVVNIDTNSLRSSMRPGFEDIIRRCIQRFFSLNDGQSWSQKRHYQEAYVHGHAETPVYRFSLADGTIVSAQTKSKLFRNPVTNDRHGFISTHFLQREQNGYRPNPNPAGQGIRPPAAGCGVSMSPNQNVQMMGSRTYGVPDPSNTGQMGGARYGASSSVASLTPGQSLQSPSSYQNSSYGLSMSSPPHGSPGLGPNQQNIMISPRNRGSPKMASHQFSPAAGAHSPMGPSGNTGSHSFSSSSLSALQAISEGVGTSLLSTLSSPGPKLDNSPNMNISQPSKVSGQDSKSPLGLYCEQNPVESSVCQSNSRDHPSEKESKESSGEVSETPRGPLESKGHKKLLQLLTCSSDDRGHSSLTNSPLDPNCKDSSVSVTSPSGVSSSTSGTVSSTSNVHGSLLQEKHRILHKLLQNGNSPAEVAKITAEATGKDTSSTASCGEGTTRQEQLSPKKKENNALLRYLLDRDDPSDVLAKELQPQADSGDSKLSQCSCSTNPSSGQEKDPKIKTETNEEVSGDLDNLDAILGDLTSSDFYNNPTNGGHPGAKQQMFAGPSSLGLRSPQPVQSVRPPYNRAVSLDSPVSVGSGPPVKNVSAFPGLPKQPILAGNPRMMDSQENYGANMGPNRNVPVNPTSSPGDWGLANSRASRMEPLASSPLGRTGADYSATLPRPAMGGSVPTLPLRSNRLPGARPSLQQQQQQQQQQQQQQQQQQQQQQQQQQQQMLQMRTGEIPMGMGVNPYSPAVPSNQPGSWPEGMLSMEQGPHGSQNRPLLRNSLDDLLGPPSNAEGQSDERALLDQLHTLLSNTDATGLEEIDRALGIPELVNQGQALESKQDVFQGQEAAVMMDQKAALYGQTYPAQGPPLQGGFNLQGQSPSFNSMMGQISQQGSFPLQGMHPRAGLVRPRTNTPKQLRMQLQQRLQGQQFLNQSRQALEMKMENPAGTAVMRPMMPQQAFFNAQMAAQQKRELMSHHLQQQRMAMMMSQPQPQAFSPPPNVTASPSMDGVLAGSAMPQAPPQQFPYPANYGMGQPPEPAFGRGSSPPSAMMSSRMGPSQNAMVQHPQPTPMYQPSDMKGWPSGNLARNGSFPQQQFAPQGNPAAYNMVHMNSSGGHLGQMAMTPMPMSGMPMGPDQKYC
Cl transport mod = modulators of human KCC2 chloride dependent transport; KCC2 cells, thallium flux FluoZin-2 fluorescence; B-score of Tl+ flux slope (higher = more flux/activation; lower = inhibition) at 10 µM; Q9H2X9; AID 1456; 190,000 tested, 2.2% active;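 active means thallium flux slope and its plate-corrected score both differing from the plate sample mean at a set confidence after two filtering rounds, in either direction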;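 further: slope of fluorescence scaled to starting intensity during 10 to 20 s after thallium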
V-ATPase pH = yeast V-ATPase proton transport regulation by pHLuorin | response, % at 10 µM | S. cerevisiae, pHLuorin cytosolic pH fluorescence | AID 504577 | 350,000 tested, 0.37% active; in the data active means response mostly above about 7.3%, no sharp cut-off; inactive means mostly below about 5.4%; further: actives read high
ABCB6 inh 2 = blocks the human ABCB6 transporter; K562-ABCB6 porphyrin accumulation, flow cytometry, 1 h; hits give low values; fluorescence ratio to DMSO, % at 10 µM; 360,000 tested, 0.19% active;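 active means fluorescence ratio to DMSO below 75%, the collection mean minus 3 SD; inconclusive means too few cells collected in the well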;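 further: signal is porphyrin accumulated inside mitochondria; 100% equals median channel fluorescence of DMSO control wells; lower ratio means ABCB6 inhibition with less porphyrin fluorescence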
Dynein cargo inh = blocks dynein driven cargo transport along microtubules. 3617.4 mouse cells, GR-EGFP nuclear translocation imaging; test concentration mostly 20 µM; stimulated with dexamethasone, 1 µM; hits give low values. z-score, hits read low. 220,000 tested, 0.47% active;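 active means plate z-score of nuclear minus cytoplasmic receptor signal below a set negative limit, without overly bright fluorescence or cell loss, cut at about -3.5 in these data, passing the limit was not always enough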;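 further: z-score of nuclear minus cytoplasmic ring GR-EGFP intensity difference per well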
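Buffer or medium – tet-free medium with charcoal-stripped serum · Signal – automated 10x imaging of fixed Hoechst-stained cells · Also added – dexamethasone agonist, 1.0 µM final, for 30 min · Incubation – induction 48 h, compound 1 h, agonist 30 min · Read-out – GR-EGFP nuclear translocation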
KCC2 secondary = KCC2 (human) modulation, secondary assay | AID 1713 | 3,700 tested, 15% active | HEK293-KCC2, thallium flux, FluoZin2 fluorescence; hits give high values | shares compounds with Cl transport mod | normalised thallium flux (F/F0 slope) at 10 µM;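 active means thallium flux slope above the same plate's solvent-only control mean plus 3 SD; inconclusive means the two replicate wells disagree; inactive means no significant difference from solvent-only control wells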
KCC2 bumet counter = thallium flux despite bumetanide block in KCC2 cells, secondary assay 3; shares compounds with Cl transport mod; HEK293-KCC2 + bumetanide/ouabain, thallium flux FluoZin2; hits give high values; normalized thallium flux at 10 µM; 3,700 tested, 49% active; AID 1714;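 active means thallium entry rate above the same plate's blocked-transporter control wells by more than 3 SD; inconclusive means the two repeat wells disagree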;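 further: raw slope of fluorescence over initial fluorescence between 10 and 20 s after thallium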
KCC2 sec2 = confirmation of human KCC2 transport modulators. shares compounds with Cl transport mod. HEK293-KCC2, thallium flux FluoZin2 fluorescence; actives lie on both sides; F/F0 rise rate, 10–20 s post-thallium. normalized thallium flux at 10 µM. 3,700 tested, 23% active. AID 1715;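 active means thallium flux slope more than 3 SD above or below the plate's solvent-only control mean, mostly below; inconclusive means the two repeat wells disagreed; inactive means no significant shift from solvent-only controls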;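 further: raw slope with 0.1% DMSO as baseline and bumetanide as block control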
HEK293 Tl flux = parental HEK flux effect, counter-screen; shares compounds with Cl transport mod; HEK293 parental cells, thallium flux FluoZin2, ouabain; baseline-ratio fluorescence slope, 10–20 s after thallium; thallium flux rate (normalised fluorescence) at 10 µM; 3,700 tested, 46% active; AID 1716;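 active means thallium flux rate significantly above the same plate's solvent-only control wells, beyond their mean plus 3 SD; inconclusive means the two replicate wells gave conflicting results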
KCC2 ouabain = KCC2 (human) modulation, ouabain retest. shares compounds with Cl transport mod. HEK293-KCC2, thallium flux FluoZin2 fluorescence; bidirectional: low = inhibitor, high = activator. raw Tl+ flux slope (below DMSO = inhibition, above = activation) at 10 µM. 3,700 tested, 48% active. AID 1717;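 active means thallium flux slope beyond 3 SD from same-plate DMSO control mean in most replicates, usually higher, sometimes lower; inconclusive means repeat tests gave conflicting results; inactive means no significant difference from controls in most replicates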;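 further: slope of initial-normalized fluorescence between seconds 10 and 20 after thallium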
HEK293 Tl flux2 = parental HEK flux effect, counter-screen 2; HEK293 parental, thallium flux FluoZin-2 fluorescence slope; thallium flux slope at 10 µM; 3,700 tested, 33% active; shares compounds with Cl transport mod; AID 1718;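 active means thallium flux slope above the same plate's solvent-control mean plus 3 SD in both duplicate wells; inconclusive means duplicate wells that disagreed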;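 further: run without ouabain in cells lacking the KCC2 cotransporter; slope of fluorescence scaled to its starting value between 10 and 20 s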
* = called active by the depositor; u = inconclusive; x = no result shown. The sample as a whole holds a higher share of hits than the screen did.

SMILES	p-CIP stab down	Cl transport mod	V-ATPase pH	ABCB6 inh 2	Dynein cargo inh	KCC2 secondary	KCC2 bumet counter	KCC2 sec2	HEK293 Tl flux	KCC2 ouabain	HEK293 Tl flux2
O=C1NCCN1CCN1C(=O)c2ccccc2NC1c1ccccc1 (stereo not given)	-7.0	0.449	-1.0	91.0	0.238	x	x	x	x	x	x
OCCN(Cc1ccccc1)Cc1ccccc1O	6.5	0.155	1.3	101.0	-0.18	x	x	x	x	x	x
CCC1=C(OC(=O)N(CC)CC)N2C(=O)OC(=NCc3ccccc3)[C@]2(C)[C@H]2C1=CC[C@H]1C(=O)N(c3ccccc3)C(=O)[C@H]12	1.1	-0.0466	-4.7	102.0	-0.875	x	x	x	x	x	x
CN(C)CCNc1ncnc2c1ncn2[C@H]1CN(Cc2cccnc2)C[C@@H](CO)O1	x	x	x	92.0	x	x	x	x	x	x	x
O=[N+]([O-])c1cc(S(=O)(=O)NCCN2CCOCC2)ccc1Sc1nnnn1-c1ccccc1	14.2	-0.546	0.1	93.0	-3.38	x	x	x	x	x	x
CCO[C@@H]1OC(C(=O)Nc2ccccc2)=C[C@H](C2CC2)[C@H]1CCCO	-18.1	0.638	0.1	98.0	-0.289	x	x	x	x	x	x
O=C1c2ccccc2C(=O)N1Cc1cccnc1	-5.0	-5.35*	1.5	99.0	0.241	0.00841	0.00583	0.0306	0.00717	0.021	u
CC(/C=C/c1ccccc1F)=N\NC(=O)c1ccccc1	-0.7	0.845	0.2	98.0	1.2	x	x	x	x	x	x
COCCCNCC(=O)Nc1ccc(OC(F)(F)F)cc1	9.1	3.65*	2.1	89.0	1.05	0.00911	0.00622	0.0295	0.00715	0.0269	0.0098
O=S1(=O)CCOCCN1Cc1ccccc1	-4.0	x	-1.2	98.0	x	x	x	x	x	x	x
O=C(CCc1ccccc1)NNC(=S)NC(=O)c1ccccc1	-4.4	9.95*	0.9	96.0	-1.1	0.0253*	0.061*	0.0371	0.0299*	0.0514*	0.0151*
Cc1ccccc1-c1nnc(SCC(=O)Nc2cccc(C)c2C)o1	2.1	-4.75*	4.0	96.0	-0.0493	0.0169	0.00416	0.0277	0.00711	0.0143	0.0103
COc1ccc(N2CCN(C(=O)C3CCN(C(=O)c4ccc([N+](=O)[O-])cc4)CC3)CC2)cc1	-11.2	x	-8.1	93.0	x	x	x	x	x	x	x
O=C(O)c1ccc2c(c1)OCCO2	-12.0	-0.61	0.6	96.0	-0.592	x	x	x	x	x	x
Cc1nc2c(-c3ccc(F)cc3)c(C)nn2c(C)c1CCC(=O)N1CCN(c2ccc(F)cc2)CC1	-2.3	-0.718	-7.6	99.0	-0.775	x	x	x	x	x	x
CCOc1ccccc1NC(=O)CCCc1ccc(OC)c(C)c1	-12.6	x	-3.5	98.0	x	x	x	x	x	x	x
Cc1sc(-c2ccccn2)nc1OC(=O)c1ccc(Cl)c(Cl)c1	-1.5	0.344	-1.4	97.0	-0.864	x	x	x	x	x	x
Cn1cc(SCC(=O)N2CCN(c3ccccc3)CC2)c2ccccc21	-9.0	-5.18*	-1.6	97.0	-0.993	0.00632	0.00499	0.0234*	0.00689	0.0145*	0.00951
Cn1cc(SCC(=O)N2CCOCC2)c2ccccc21	15.0	-0.794	-4.5	95.0	-0.107	x	x	x	x	x	x
Cc1ccc(SC(CC(=O)c2ccc(F)cc2)C(=O)O)cc1 (stereo not given)	-21.4	x	-1.3	101.0	x	x	x	x	x	x	x
Cc1ccccc1OCC(=O)N=Nc1c(O)n(C)c2ccccc12	5.0	28.2*	-5.7	95.0	-0.586	u	0.0287*	0.035	0.0287*	0.031*	0.0221*
CCN(CC(=O)Nc1ccc(NC(C)=O)cc1)C(=O)CN1C(=O)NC(C)(c2ccc3ccccc3c2)C1=O (stereo not given)	x	x	-3.1	99.0	x	x	x	x	x	x	x
S=C(N/N=C/c1ccc(Br)cc1)N1CCCCC1	2.0	x	0.7	99.0	x	x	x	x	x	x	x
COCCCNC(=O)C(C#N)c1nc2ccccc2nc1N1CCCC1 (stereo not given)	x	-1.14	0.2	107.0	-0.121	u	-0.000272*	0.0193*	0.00528*	0.0125*	u
Cc1ccc(/C=C/C(=O)c2ccccc(=O)c2O)c(C)c1	-0.6	67.7*	-5.8	95.0	-1.19	0.013*	0.0882*	0.0403*	0.0562*	0.0728*	0.0197*
SMILES	p-CIP stab down	Cl transport mod	V-ATPase pH	ABCB6 inh 2	Dynein cargo inh	KCC2 secondary	KCC2 bumet counter	KCC2 sec2	HEK293 Tl flux	KCC2 ouabain	HEK293 Tl flux2
CC(=O)Oc1cc2c3c(c1)/C(=C1/SC(=S)NC1=O)C(=O)N3C(C)(C)C=C2C	-28.3	11.6*	1.9	100.0	1.39	0.0108	0.0621*	0.0333	0.0169*	0.0236	0.0108
Cc1ccc(CSCCNC(=O)c2ccc(C)cc2)cc1	13.6	-3.8*	-0.5	90.0	0.442	0.00658	0.00468	0.0239*	0.00773	0.0164*	0.0103
CCOc1ccc(C(=O)NC2CCCCCCC2)cc1	x	x	2.6	101.0	x	x	x	x	x	x	x
CCn1c(SCC(=O)Nc2ccc3c(c2)c2ccccc2n3CC)nnc1-c1ccco1	-8.8	-0.0445	2.4	100.0	-0.673	x	x	x	x	x	x
O=C(NCCCn1cccn1)c1cc(COc2ccccc2)on1	x	x	-0.7	99.0	x	x	x	x	x	x	x
Cc1ccc(C(=O)CSc2ncnc3sc4c(c23)CCCC4)cc1	-2.4	5.33*	-4.4	103.0	-0.5	0.0138*	0.0331*	0.0324	0.0258*	0.0304*	u
COC(=O)C1=C(C)N(C2CCCCC2)C(=O)C1	-5.5	6.24*	-1.1	93.0	1.48	0.00699	0.0068	0.0288	0.00698	0.0189	0.00903
CCOC(=O)NC(=O)CSc1ccc(C)cc1C	15.5	2.86*	-2.4	95.0	-0.89	0.00934	0.00634	0.0326	u	0.0175	0.0109
CC(C)c1ccc(NC(=O)c2cnn(-c3ccccc3)c2NC(=O)c2ccco2)cc1	-7.9	-3.72*	0.0	96.0	-0.515	0.00688	u	0.0263*	0.00725	u	0.0108
CCCOc1ccc(C(=O)Nc2ccc(S(=O)(=O)Nc3cc(C)nc(C)n3)cc2)cc1	-0.7	-0.944	1.9	92.0	0.595	x	x	x	x	x	x
CCn1c(NN)nc2sc3c(c2c1=O)CCC3	-8.9	6.02*	-0.4	103.0	1.35	0.014*	0.0192*	0.0347	0.0178*	0.0304*	u
COc1cccc(CN(C)C[C@H]2OCc3cnnn3CCCC(=O)N([C@@H](C)CO)C[C@@H]2C)c1	x	x	-1.8	101.0	x	x	x	x	x	x	x
